Experimental data: ChEMBL document CHEMBL1212882, “Phenolic constituents isolated from Fragaria ananassa Duch. inhibit antigen-stimulated degranulation through direct inhibition of spleen tyrosine kinase activation” (Bioorg Med Chem, 2010)
The source made the active and inactive calls. No cut-off for these calls is given here.

Assays:
Type in all cases: cell-based
[1] = biological target: Tyrosine-protein kinase SYK (Rattus norvegicus) (UniProt Q64725); experiment: Inhibition of spleen tyrosine kinase in rat RBL-2H3 cells assessed as inhibition of IgE-induced degranulation at 10 to 100 uM after 1 hr by beta-hexosaminidase release assay
Chain of Tyrosine-protein kinase SYK (Rattus norvegicus) (Q64725 whole entry, looked up): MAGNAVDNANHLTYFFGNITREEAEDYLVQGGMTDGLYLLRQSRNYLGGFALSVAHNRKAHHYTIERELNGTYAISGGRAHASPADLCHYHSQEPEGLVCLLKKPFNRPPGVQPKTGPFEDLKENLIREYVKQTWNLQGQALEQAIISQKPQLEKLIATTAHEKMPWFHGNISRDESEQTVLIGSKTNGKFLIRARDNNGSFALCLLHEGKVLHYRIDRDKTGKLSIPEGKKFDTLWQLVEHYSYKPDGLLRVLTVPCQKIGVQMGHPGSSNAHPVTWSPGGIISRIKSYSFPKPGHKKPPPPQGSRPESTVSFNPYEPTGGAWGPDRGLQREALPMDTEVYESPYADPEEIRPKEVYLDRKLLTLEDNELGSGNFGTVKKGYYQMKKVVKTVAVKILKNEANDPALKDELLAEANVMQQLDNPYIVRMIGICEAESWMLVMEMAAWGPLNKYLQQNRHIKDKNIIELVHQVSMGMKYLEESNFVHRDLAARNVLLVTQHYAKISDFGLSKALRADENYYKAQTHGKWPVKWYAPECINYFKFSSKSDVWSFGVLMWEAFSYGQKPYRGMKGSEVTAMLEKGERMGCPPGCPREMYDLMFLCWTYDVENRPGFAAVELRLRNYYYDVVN
Summary of the method: (§1)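 RBL-2H3 cells (2 × 10^4/well) cultured 1 h, then sensitized with anti-DNP IgE 0.45 µg/ml for 24 h. Cells were washed in Siraganian buffer A (PIPES, pH 7.2) and equilibrated in buffer B at 37 °C for 10 min. Compound was added at 37 °C for 30 min, then DNP-BSA 10 µg/ml for 10 min. Supernatant β-hexosaminidase was read with p-nitrophenyl-N-acetyl-β-D-glucosaminide at A405, corrected for direct enzyme inhibition.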

[2] = biological target: Tyrosine-protein kinase SYK (Rattus norvegicus) (UniProt Q64725); experiment: Inhibition of spleen tyrosine kinase in rat RBL-2H3 cells assessed as inhibition of IgE-induced upregulation of phospholipase 2 level at 50 uM after 30 mins by Western blotting
Summary of the method: (§2)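 IgE-sensitized RBL-2H3 cells were pretreated 30 min with 50 µM compound and stimulated with DNP-BSA. Lysates were run on SDS-PAGE and transferred to PVDF. Membranes were blocked 1 h in 5% nonfat milk, probed with primary antibody overnight at 4 °C, then HRP secondary antibody 1 h at room temperature. ECL chemiluminescence detection; three independent experiments.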

[3] = biological target: Tyrosine-protein kinase SYK (Rattus norvegicus) (UniProt Q64725); experiment: Inhibition of spleen tyrosine kinase in rat RBL-2H3 cells assessed as inhibition of IgE-induced increase of ROS level at 50 uM after 30 mins by FLIPR assay
Summary of the method: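 Sensitized RBL-2H3 cells (5 × 10^4/well) took up 10 µM CM-H2DCFDA for 30 min at 37 °C and were washed twice. Cells were exposed to 50 µM compound for 30 min, then challenged with DNP-BSA 10 µg/ml. DCF fluorescence (ex 490/em 530 nm) was read on a fluorometric imaging plate reader. DPI 200 nM served as control. Means ± SEM, n = 10.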

[4] = biological target: Tyrosine-protein kinase SYK (Rattus norvegicus) (UniProt Q64725); experiment: Inhibition of spleen tyrosine kinase in rat RBL-2H3 cells assessed as inhibition of IgE-induced degranulation after 1 hr by beta-hexosaminidase release assay; summary of the method: as §1
[5] = biological target: Tyrosine-protein kinase SYK (Rattus norvegicus) (UniProt Q64725); experiment: Inhibition of spleen tyrosine kinase in rat RBL-2H3 cells assessed as inhibition of IgE-induced upregulation of Lyn level at 50 uM after 30 mins by Western blotting; summary of the method: as §2
[6] = biological target: Tyrosine-protein kinase SYK (Rattus norvegicus) (UniProt Q64725); experiment: Inhibition of spleen tyrosine kinase in rat RBL-2H3 cells assessed as inhibition of IgE-induced upregulation of phospholipase Cgamma1 level at 50 uM after 30 mins by Western blotting; summary of the method: as §2
[7] = biological target: Tyrosine-protein kinase SYK (Rattus norvegicus) (UniProt Q64725); experiment: Inhibition of spleen tyrosine kinase in rat RBL-2H3 cells assessed as inhibition of IgE-induced increase of intracellular calcium level at 50 uM after 30 mins by FLIPR assay
Summary of the method: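 IgE-sensitized RBL-2H3 cells (5 × 10^4/well; anti-DNP IgE 0.45 µg/ml, 24 h) were loaded with Fluo-3AM for 1 h. Cells were washed and held 30 min in loading buffer containing 50 µM compound, then stimulated with DNP-BSA 10 µg/ml. Fluorescence (ex 490/em 530 nm) was recorded on a fluorometric imaging plate reader. Means ± SEM, n = 12.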

[8] = biological target: Tyrosine-protein kinase SYK (Rattus norvegicus) (UniProt Q64725); experiment: Inhibition of spleen tyrosine kinase in rat RBL-2H3 cells assessed as inhibition of IgE-induced upregulation of PI3K/Akt level at 50 uM after 30 mins by Western blotting; summary of the method: as §2
[9] = biological target: Tyrosine-protein kinase SYK (Rattus norvegicus) (UniProt Q64725); experiment: Inhibition of spleen tyrosine kinase in rat RBL-2H3 cells assessed as inhibition of IgE-induced upregulation of ERK1/2 level at 50 uM after 30 mins by Western blotting; summary of the method: as §2
[10] = biological target: Tyrosine-protein kinase SYK (Rattus norvegicus) (UniProt Q64725); experiment: Inhibition of spleen tyrosine kinase in rat RBL-2H3 cells assessed as inhibition of IgE-induced upregulation of JNK level at 50 uM after 30 mins by Western blotting; summary of the method: as §2
[11] = biological target: Tyrosine-protein kinase SYK (Rattus norvegicus) (UniProt Q64725); experiment: Inhibition of spleen tyrosine kinase in rat RBL-2H3 cells assessed as inhibition of IgE-induced upregulation of cPLA2 level at 50 uM after 30 mins by Western blotting; summary of the method: as §2
[12] = biological target: Tyrosine-protein kinase SYK (Rattus norvegicus) (UniProt Q64725); experiment: Inhibition of spleen tyrosine kinase in rat RBL-2H3 cells assessed as inhibition of IgE-induced upregulation of p38 level at 50 uM after 30 mins by Western blotting; summary of the method: as §2

| inhibition [1] | inhibition [2] | inhibition [3] | inhibition [4] | inhibition [5] | inhibition [6] | inhibition [7] | inhibition [8] | inhibition [9] | inhibition [10] | inhibition [11] | inhibition [12] | SMILES |
| --- | --- | --- | --- | --- | --- | --- | --- | --- | --- | --- | --- | --- |
| inactive | – | – | – | – | – | – | – | – | – | – | – | O=C(O)/C=C/c1ccc(O)cc1 |
| – | Active | Active | Dose-dependent effect | inactive | Active | Active | – | – | – | – | – | O=C(O)/C=C/c1ccccc1 |
| Active | – | – | – | – | – | – | – | – | – | – | – | O=C(/C=C/c1ccccc1)O[C@@H]1O[C@H](CO)[C@@H](O)[C@H](O)[C@H]1O |
| – | Active | Active | Dose-dependent effect | inactive | Active | Active | Active | Active | Active | Active | Active | COC(=O)/C=C/c1ccc(O[C@@H]2O[C@H](CO)[C@@H](O)[C@H](O)[C@H]2O)cc1 |
